Laboratory results from ChEMBL document CHEMBL1123712, “Synthesis and biological activity of novel calcium channel blockers: 2,5-dihydro-4-methyl-2-phenyl-1,5-benzothiazepine-3-carboxylic acid esters and 2,5-dihydro-4-methyl-2-phenyl-1,5-benzodiazepine-3-carboxylic acid esters” (J Med Chem, 1987).

Assays:
[1] = species: Oryctolagus cuniculus; experiment: Calcium channel blocking activity in rabbit; format: functional
Summary of the method: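 Thoracic aorta strips from male New Zealand rabbits (1.8–2.4 kg) in Krebs PSS at 37 °C, gassed 95% O2/5% CO2, pH 7.35. Contracted with high-K+ (100 mM KCl, NaCl reduced equimolar) Krebs. At plateau tension, increasing concentrations added cumulatively. Relaxation normalized to initial tension. IC50 by logit transformation of concentration-response curves.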

[2] = molecular target: Voltage-dependent L-type calcium channel subunit alpha-1C (Canis lupus familiaris); experiment: Reduction in amplitude of calcium-dependent slow-response action potential by blocking voltage sensitive calcium channel
[3] = tested on: Rattus norvegicus; experiment: Percent decrease in blood pressure in hypertensive rat at 60 mg/kg po; format: functional
Summary of the method: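 Spontaneously hypertensive rats dosed orally. Read-out was percent fall in blood pressure.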

[4] = tested on: Rattus norvegicus; experiment: Percent decrease in blood pressure in hypertensive rat at 16 mg/kg po; format: functional
Summary of the method: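 Spontaneously hypertensive rats dosed orally. Blood pressure read-out expressed as percent decrease. Test agents were given […] po.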

**Q.** Which IC50 [1] does the source give for `CO/C(O)=C1\C(C)=Nc2ccccc2SC1c1ccccc1` (stereo unspecified) here?
**A.** 1.7 µM

**Q.** With `CO/C(O)=C1\C(C)=Nc2ccccc2SC1c1ccccc1C(F)(F)F` (stereo unspecified) as the compound, how does the IC50 [1] read?
**A.** 12 µM

**Q.** With `CO/C(O)=C1\C(C)=Nc2ccccc2SC1c1ccc(OC)cc1` (stereo unspecified) as the compound, how does the IC50 [1] read?
**A.** 22 µM

**Q.** What does the source list for `CO/C(O)=C1\C(C)=Nc2ccccc2SC1c1cccc([N+](=O)[O-])c1` (stereo unspecified)?
**A.** IC50 [2]: 0.14 µM; IC50 [1]: 1.2 µM

**Q.** For `CCO/C(O)=C1\C(C)=Nc2ccccc2NC1c1cccc([N+](=O)[O-])c1` (stereo unspecified), which IC50 [1] is on record?
**A.** 1.6 µM

**Q.** With `CC1=Nc2ccccc2SC(c2cccc([N+](=O)[O-])c2)/C1=C(\O)OC(C)C` (stereo unspecified) as the compound, how does the IC50 [1] read?
**A.** 0.5 µM

**Q.** Which IC50 [1] does the source give for `CCO/C(O)=C1\C(C)=Nc2ccccc2SC1c1cccc([N+](=O)[O-])c1` (stereo unspecified) here?
**A.** 0.4 µM

**Q.** For `COC(=O)C1=C(C)N(CCN(C)C)c2ccccc2SC1c1cccc([N+](=O)[O-])c1` (stereo unspecified), which IC50 [1] is on record?
**A.** 1.1 µM

**Q.** `CO/C(O)=C1\C(C)=Nc2ccccc2SC1c1ccccc1[N+](=O)[O-]` (stereo unspecified) was tested. Which IC50 [1] did it give?
**A.** 0.3 µM

**Q.** With `CO/C(O)=C1\C(C)=Nc2ccccc2S(=O)(=O)C1c1ccccc1` (stereo unspecified) as the compound, how does the IC50 [1] read?
**A.** 10 µM

**Q.** Which IC50 [1] does the source give for `CO/C(O)=C1\C(C)=Nc2ccccc2SC1c1ccc([N+](=O)[O-])cc1` (stereo unspecified) here?
**A.** 3 µM

**Q.** `COc1ccc([C@@H]2Sc3ccccc3N(CCN(C)C)C(=O)[C@@H]2OC(C)=O)cc1` [DILTIAZEM] was tested. Which IC50 [1] did it give?
**A.** 1 µM

**Q.** And the Decrease [3]?
**A.** 10%

**Q.** Which results are given for `COC(=O)C1=C(C)NC(C)=C(C(=O)OC)C1c1ccccc1[N+](=O)[O-]` [NIFEDIPINE]?
**A.** Decrease [4]: 25%; IC50 [1]: 0.001 µM
